Results from ChEMBL document CHEMBL1126582, “Symmetry-based inhibitors of HIV protease. Structure-activity studies of acylated 2,4-diamino-1,5-diphenyl-3-hydroxypentane and 2,5-diamino-1,6-diphenylhexane-3,4-diol” (J Med Chem, 1993).
Values after ≈ are worked out from the molar mass of the structure shown.

How the values were obtained:
MT4 = assay: In vitro for cytotoxicity in MT-4 lymphocytes in the absence of HIV infection.; format: functional; details: Homo sapiens
How it was run: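 Uninfected MT-4 lymphocytes were cultured with compound. CC50 is the concentration at which 50% of cells remain viable.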

[1] = test system: Human immunodeficiency virus 1; assay: In vitro for inhibition of cytopathic effect of HIV-1 3B in MT-4 lymphocytes.; format: functional, organism-based
How it was run: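 MT-4 lymphocytes were infected with HIV-1 3B at an MOI of either 0.001 or 0.032 tissue culture infective dose per cell. EC50 is the concentration preventing 50% of viral cytopathic effect, from a single triplicate assay. No effect means no activity up to 100 μM or up to the cytotoxic concentration.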

[2] = target: Human immunodeficiency virus type 1 protease (Human immunodeficiency virus 1, UniProt Q72874); assay: Inhibition of purified recombinant HIV-1 protease in a fluorogenic assay
How it was run: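 Purified recombinant HIV-1 protease, with cleavage of the fluorogenic substrate DABCYL-[…]-Pro-Ile-Val-Gln-EDANS as read-out. Value is the inhibitor concentration giving 50% inhibition of protease activity.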

[3] = Estimated solubility (buffer pH 7.4); format: ADME; details: read-out: S
How it was run: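 Solubility was estimated in pH 7.4 phosphate buffer.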

SMILES | CC50 (MT4) | EC50 [1] | IC50 [2] | solubility [3]
CC(C)[C@H](NC(=O)OCc1ccccc1)C(=O)N[C@@H](Cc1ccccc1)[C@H](O)[C@H](O)[C@H](Cc1ccccc1)NC(=O)[C@H](NC(=O)OCc1ccccc1)C(C)C | > 100000 nM | 70 nM | < 1 nM | –
CC(C)[C@H](NC(=O)OCC1CCCCN1C)C(=O)N[C@@H](Cc1ccccc1)[C@@H](O)[C@H](Cc1ccccc1)NC(=O)[C@H](NC(=O)OCc1ccccc1)C(C)C (stereo partly specified) | – | – | 63 nM | 19 µg/mL (≈ 25.1 µM)
CC(C)[C@H](NC(=O)N(C)Cc1ccccn1)C(=O)N[C@@H](Cc1ccccc1)[C@H](O)[C@@H](O)[C@H](Cc1ccccc1)NC(=O)[C@H](NC(=O)N(C)Cc1cccnc1)C(C)C | > 100000 nM | 480 nM | < 1 nM | 420 µg/mL (≈ 528 µM)
CC(C)[C@H](NC(=O)/C=C/c1cccnc1)C(=O)N[C@@H](Cc1ccccc1)[C@@H](O)[C@@H](O)[C@H](Cc1ccccc1)NC(=O)[C@H](NC(=O)/C=C/c1cccnc1)C(C)C | > 100000 nM | 6200 nM | 5.3 nM | 23 µg/mL (≈ 30.2 µM)
CC(C)[C@H](NC(=O)N(C)Cc1ccccn1)C(=O)N[C@@H](Cc1ccccc1)[C@@H](O)[C@H](O)[C@H](Cc1ccccc1)NC(=O)[C@H](NC(=O)N(C)Cc1ccccn1)C(C)C | > 100000 nM | 270 nM | < 1 nM | 197 µg/mL (≈ 248 µM)
CC(C)[C@H](NC(=O)N(C)Cc1nc2ccccc2[nH]1)C(=O)N[C@@H](Cc1ccccc1)[C@H](O)[C@H](O)[C@H](Cc1ccccc1)NC(=O)[C@H](NC(=O)N(C)Cc1nc2ccccc2[nH]1)C(C)C | 31000 nM | 1900 nM | < 1 nM | 18 µg/mL (≈ 20.6 µM)
CC(C)[C@H](NC(=O)CN1CCOCC1)C(=O)N[C@@H](Cc1ccccc1)[C@@H](O)[C@@H](O)[C@H](Cc1ccccc1)NC(=O)[C@H](NC(=O)CN1CCOCC1)C(C)C | – | – | 7.5 nM | –
CC(C)[C@H](NC(=O)OCc1ccccn1)C(=O)N[C@@H](Cc1ccccc1)[C@@H](O)[C@@H](O)[C@H](Cc1ccccc1)NC(=O)[C@H](NC(=O)OCc1ccccn1)C(C)C | > 100000 nM | 450 nM | < 1 nM | 5.4 µg/mL (≈ 7.02 µM)
CC(C)[C@H](NC(=O)OCc1ccccn1)C(=O)N[C@@H](Cc1ccccc1)[C@H](O)[C@H](O)[C@H](Cc1ccccc1)NC(=O)[C@H](NC(=O)OCc1ccccn1)C(C)C | > 100000 nM | 230 nM | < 1 nM | 0.21 µg/mL (≈ 0.273 µM)
CC(C)[C@H](NC(=O)c1cc2ccccc2[nH]1)C(=O)N[C@@H](Cc1ccccc1)[C@@H](O)[C@@H](O)[C@H](Cc1ccccc1)NC(=O)[C@H](NC(=O)c1cc2ccccc2[nH]1)C(C)C | 49000 nM | 70 nM | < 1 nM | –
CC(C)[C@H](NC(=O)N(C)Cc1nc2ccccc2[nH]1)C(=O)N[C@@H](Cc1ccccc1)[C@@H](O)[C@H](O)[C@H](Cc1ccccc1)NC(=O)[C@H](NC(=O)N(C)Cc1nc2ccccc2[nH]1)C(C)C | 27000 nM | 1700 nM | < 1 nM | 6.6 µg/mL (≈ 7.56 µM)
CC(C)[C@H](NC(=O)N(C)Cc1ccccn1)C(=O)N[C@@H](Cc1ccccc1)[C@H](O)[C@H](O)[C@H](Cc1ccccc1)NC(=O)[C@H](NC(=O)N(C)Cc1ccccn1)C(C)C | > 100000 nM | 170 nM | < 1 nM | 3.6 µg/mL (≈ 4.53 µM)
CC(C)[C@H](NC(=O)/C=C/c1ccccn1)C(=O)N[C@@H](Cc1ccccc1)[C@@H](O)[C@@H](O)[C@H](Cc1ccccc1)NC(=O)[C@H](NC(=O)/C=C/c1ccccn1)C(C)C | > 100000 nM | 1100 nM | < 1 nM | 6.8 µg/mL (≈ 8.94 µM)
CC(C)[C@H](NC(=O)NCc1ccccn1)C(=O)N[C@@H](Cc1ccccc1)C(O)[C@H](Cc1ccccc1)NC(=O)[C@H](NC(=O)NCc1ccccn1)C(C)C (stereo partly specified) | > 100000 nM | 6100 nM | 10 nM | 53 µg/mL (≈ 71.9 µM)
CC(C)[C@H](NC(=O)N(C)Cc1ccccn1)C(=O)N[C@@H](Cc1ccccc1)[C@H](O)[C@@H](O)[C@H](Cc1ccccc1)NC(=O)[C@H](NC(=O)N(C)Cc1nccs1)C(C)C | > 100000 nM | 220 nM | < 1 nM | 10.9 µg/mL (≈ 13.6 µM)
CC(C)[C@H](NC(=O)OCc1ccccc1)C(=O)N[C@@H](Cc1ccccc1)[C@@H](O)[C@@H](O)[C@H](Cc1ccccc1)NC(=O)[C@H](NC(=O)OCc1ccccc1)C(C)C | > 100000 nM | 110 nM | < 1 nM | < 0.03 µg/mL
CC(C)[C@H](NC(=O)c1cc2ccccc2[nH]1)C(=O)N[C@@H](Cc1ccccc1)C(O)[C@H](Cc1ccccc1)NC(=O)[C@H](NC(=O)c1cc2ccccc2[nH]1)C(C)C (stereo partly specified) | 58000 nM | 8900 nM | 1.2 nM | –
CC(C)[C@H](NC(=O)OCc1cccnc1)C(=O)N[C@@H](Cc1ccccc1)[C@@H](O)[C@@H](O)[C@H](Cc1ccccc1)NC(=O)[C@H](NC(=O)OCc1cccnc1)C(C)C | > 100000 nM | 440 nM | < 1 nM | 31 µg/mL (≈ 40.3 µM)
CC(C)[C@H](NC(=O)OCc1cccnc1)C(=O)N[C@@H](Cc1ccccc1)[C@@H](O)[C@H](O)[C@H](Cc1ccccc1)NC(=O)[C@H](NC(=O)OCc1cccnc1)C(C)C | – | – | < 1 nM | 0.5 µg/mL (≈ 0.65 µM)
CC(C)[C@H](NC(=O)N(C)CCc1ccccn1)C(=O)N[C@@H](Cc1ccccc1)[C@@H](O)[C@H](O)[C@H](Cc1ccccc1)NC(=O)[C@H](NC(=O)N(C)CCc1ccccn1)C(C)C | 61000 nM | 4200 nM | 5.2 nM | 66 µg/mL (≈ 80.2 µM)
CC(C)[C@H](NC(=O)OCc1cccnc1)C(=O)N[C@@H](Cc1ccccc1)[C@H](O)[C@H](O)[C@H](Cc1ccccc1)NC(=O)[C@H](NC(=O)OCc1cccnc1)C(C)C | – | – | < 1 nM | 0.41 µg/mL (≈ 0.533 µM)
CC(C)[C@H](NC(=O)OCCN1CCOCC1)C(=O)N[C@@H](Cc1ccccc1)C(O)[C@H](Cc1ccccc1)NC(=O)[C@H](NC(=O)OCCN1CCOCC1)C(C)C (stereo partly specified) | – | – | 180 nM | 273 µg/mL (≈ 349 µM)
CC(C)[C@H](NC(=O)N(C)Cc1cccnc1)C(=O)N[C@@H](Cc1ccccc1)[C@@H](O)[C@@H](O)[C@H](Cc1ccccc1)NC(=O)[C@H](NC(=O)N(C)Cc1cccnc1)C(C)C | > 100000 nM | 5700 nM | 1.6 nM | 338 µg/mL (≈ 425 µM)
CC(C)[C@H](NC(=O)N(C)Cc1nc2ccccc2[nH]1)C(=O)N[C@@H](Cc1ccccc1)[C@@H](O)[C@@H](O)[C@H](Cc1ccccc1)NC(=O)[C@H](NC(=O)N(C)Cc1nc2ccccc2[nH]1)C(C)C | 55000 nM | 5000 nM | < 1 nM | 12 µg/mL (≈ 13.7 µM)
CC(C)[C@H](NC(=O)N(C)Cc1cccnc1)C(=O)N[C@@H](Cc1ccccc1)[C@@H](O)[C@H](O)[C@H](Cc1ccccc1)NC(=O)[C@H](NC(=O)N(C)Cc1cccnc1)C(C)C | > 100000 nM | 1700 nM | < 1 nM | 153 µg/mL (≈ 192 µM)
CC(C)[C@H](NC(=O)OCc1ccccc1)C(=O)N[C@@H](Cc1ccccc1)[C@@H](O)[C@H](Cc1ccccc1)NC(=O)[C@H](NC(=O)OCc1ccccc1)C(C)C | > 100000 nM | – | – | > 0.03 µg/mL
CC(C)[C@H](NC(=O)OCc1ccccc1)C(=O)N[C@@H](Cc1ccccc1)[C@@H](O)[C@H](O)[C@H](Cc1ccccc1)NC(=O)[C@H](NC(=O)OCc1ccccc1)C(C)C | > 100000 nM | 90 nM | < 1 nM | –
